Format in all cases: functional, cell-based
In experiment [1] the target is Melanocyte-stimulating hormone receptor (Mus musculus, UniProt Q01727). The experiment in a line: Agonist activity at mouse melanocortin receptor 1 expressed in HEK293 cells assessed as increase in cAMP accumulation after 2 hrs by AlphaScreen assay. In outline: (§1)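 Donor beads and biotin-cAMP in lysis buffer followed for 2 h. The AlphaScreen signal was read. EC50 came from nonlinear least-squares fits, duplicates, at least three independent experiments.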

Experiment [2] has as its target T1, Melanocortin receptor 3 (Mus musculus, UniProt P33033). Nature of the experiment: Agonist activity at mouse melanocortin receptor 3 expressed in HEK293 cells assessed as increase in cAMP accumulation after 2 hrs by AlphaScreen assay.
Experiment [3] concerns the target T2, Melanocortin receptor 4 (Mus musculus, UniProt P56450). The experiment in a line: Antagonist activity at mouse melanocortin receptor 4 expressed in HEK293 cells assessed as inhibition of NDP-MSH-induced cAMP accumulation after 2 hrs by AlphaScreen assay. The following applies: read-out: pA2 (converted).
For experiment [4], the target named is Melanocortin receptor 5 (Mus musculus) (UniProt P41149). The experiment in a line: Inverse agonist activity at mouse melanocortin receptor 5 expressed in HEK293 cells assessed as decrease in cAMP accumulation at 140 nM after 2 hrs by AlphaScreen assay relative to control. More on the design: scale not given: the % may be the effect or the level left. In outline:
(§2)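 In mouse MC5R-HEK293 cells, cAMP was measured by AlphaScreen after 2 h peptide exposure (10−4 to 10−13 M) at room temperature. Each replicate was normalized to its signal at 10−10 M. For sigmoidal curves, percent inverse agonism was the change from basal to the high-concentration plateau. Apparent potency was taken as the curve inflection point. Three independent experiments were run.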

Experiment [5] concerns the target T1, Melanocortin receptor 3. Nature of the experiment: Antagonist activity at mouse melanocortin receptor 3 expressed in HEK293 cells assessed as inhibition of NDP-MSH-induced cAMP accumulation after 2 hrs by AlphaScreen assay. The following applies: read-out: pA2 (converted).
The target in experiment [6] is T2, Melanocortin receptor 4. The experiment in a line: Agonist activity at mouse melanocortin receptor 4 expressed in HEK293 cells assessed as increase in cAMP accumulation after 2 hrs by AlphaScreen assay.
Experiment [7] deals with Melanocortin receptor 5 (Mus musculus) (UniProt P41149). The experiment in a line: Inverse agonist activity at mouse melanocortin receptor 5 expressed in HEK293 cells assessed as decrease in cAMP accumulation at 130 nM after 2 hrs by AlphaScreen assay relative to control. Also on record: scale not given: the % may be the effect or the level left. In outline:
as §2

Experiment [8] concerns the target Melanocyte-stimulating hormone receptor (Mus musculus) (UniProt Q01727). The experiment in a line: Agonist activity at mouse melanocortin receptor 1 expressed in HEK293 cells assessed as increase in cAMP accumulation at 100 uM after 2 hrs by AlphaScreen assay relative to control. In outline:
(§3)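 Cyclic peptides were dissolved in DMSO. Receptor-expressing HEK293 cells in IBMX-containing stimulation buffer (pH 7.4) were stimulated for 2 h at room temperature. cAMP was then detected by competitive AlphaScreen after a 2 h lysis/bead step. […] Values come from at least three independent experiments.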

The target in experiment [9] is Melanocortin receptor 5 (Mus musculus) (UniProt P41149). The experiment in a line: Inverse agonist activity at mouse melanocortin receptor 5 expressed in HEK293 cells assessed as decrease in cAMP accumulation at 60 nM after 2 hrs by AlphaScreen assay relative to control. Also on record: scale not given: the % may be the effect or the level left. In outline: as §2

Experiment [10] has the same target. The experiment in a line: Inverse agonist activity at mouse melanocortin receptor 5 expressed in HEK293 cells assessed as decrease in cAMP accumulation at 50 nM after 2 hrs by AlphaScreen assay relative to control. More on the design: scale not given: the % may be the effect or the level left. In outline: as §2
The target is the same in experiment [11]. The experiment in a line: Inverse agonist activity at mouse melanocortin receptor 5 expressed in HEK293 cells assessed as decrease in cAMP accumulation at 160 nM after 2 hrs by AlphaScreen assay relative to control. More on the design: scale not given: the % may be the effect or the level left. In outline:
as §2

Experiment [12] concerns the target Melanocortin receptor 3 (Mus musculus) (UniProt P33033). The experiment in a line: Agonist activity at mouse melanocortin receptor 3 expressed in HEK293 cells assessed as increase in cAMP accumulation at 100 uM after 2 hrs by AlphaScreen assay relative to control. In outline: as §3
Experiment [13] deals with Melanocortin receptor 5 (Mus musculus) (UniProt P41149). The experiment in a line: Inverse agonist activity at mouse melanocortin receptor 5 expressed in HEK293 cells assessed as decrease in cAMP accumulation at 150 nM after 2 hrs by AlphaScreen assay relative to control. More on the design: scale not given: the % may be the effect or the level left. In outline: as §2

The target of experiment [14] is Melanocortin receptor 4 (Mus musculus) (UniProt P56450). Nature of the experiment: Agonist activity at mouse melanocortin receptor 4 expressed in HEK293 cells assessed as increase in cAMP accumulation at 100 uM after 2 hrs by AlphaScreen assay. In outline: as §3
The target of experiment [15] is Melanocortin receptor 5 (Mus musculus) (UniProt P41149). The experiment in a line: Inverse agonist activity at mouse melanocortin receptor 5 expressed in HEK293 cells assessed as decrease in cAMP accumulation at 700 nM after 2 hrs by AlphaScreen assay relative to control. Also on record: scale not given: the % may be the effect or the level left. In outline:
as §2

Experiment [16] shares this target. The experiment in a line: Inverse agonist activity at mouse melanocortin receptor 5 expressed in HEK293 cells assessed as decrease in cAMP accumulation at 250 nM after 2 hrs by AlphaScreen assay relative to control. More on the design: scale not given: the % may be the effect or the level left. In outline:
as §2

The next experiment addresses Melanocortin receptor 5 (Mus musculus, UniProt P41149). Nature of the experiment: Agonist activity at mouse melanocortin receptor 5 expressed in HEK293 cells assessed as increase in cAMP accumulation after 2 hrs by AlphaScreen assay. In outline: as §1
For experiment [17], the target named is Melanocyte-stimulating hormone receptor (Mus musculus) (UniProt Q01727). Nature of the experiment: Partial agonist activity at mouse melanocortin receptor 1 expressed in HEK293 cells assessed as increase in cAMP accumulation after 2 hrs by AlphaScreen assay relative to NDP. In outline: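 Mouse MC1R stably expressed in HEK293 cells, stimulated for 2 hr at room temperature in the dark. Peptide at 10−4 to 10−13 M in HBSS/HEPES buffer with 0.5 mM IBMX and 0.1% BSA, pH 7.4; forskolin 10−4 M. AlphaScreen cAMP detection after lysis and a further 2 hr. Signal normalized to maximal NDP-MSH response.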

Non-standard residues stand in square brackets, D forms with d. Residues, ends and D or L forms follow the SMILES beside them. Where only a bound is given, the exact number is not on record here.

Here are results for 9 compounds from ChEMBL document CHEMBL4038350 (J Med Chem, 2017).

T2 sequence (P56450 whole entry): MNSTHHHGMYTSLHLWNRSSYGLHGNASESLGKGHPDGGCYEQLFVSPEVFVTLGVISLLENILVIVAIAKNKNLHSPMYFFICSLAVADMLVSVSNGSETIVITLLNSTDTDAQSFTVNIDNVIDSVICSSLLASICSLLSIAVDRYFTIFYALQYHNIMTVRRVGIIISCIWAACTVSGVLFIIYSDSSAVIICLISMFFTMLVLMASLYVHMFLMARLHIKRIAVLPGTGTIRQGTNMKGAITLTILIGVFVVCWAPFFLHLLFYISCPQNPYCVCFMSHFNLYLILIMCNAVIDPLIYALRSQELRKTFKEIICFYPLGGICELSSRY
Chain of Melanocortin receptor 5 (Mus musculus) (P41149 whole entry): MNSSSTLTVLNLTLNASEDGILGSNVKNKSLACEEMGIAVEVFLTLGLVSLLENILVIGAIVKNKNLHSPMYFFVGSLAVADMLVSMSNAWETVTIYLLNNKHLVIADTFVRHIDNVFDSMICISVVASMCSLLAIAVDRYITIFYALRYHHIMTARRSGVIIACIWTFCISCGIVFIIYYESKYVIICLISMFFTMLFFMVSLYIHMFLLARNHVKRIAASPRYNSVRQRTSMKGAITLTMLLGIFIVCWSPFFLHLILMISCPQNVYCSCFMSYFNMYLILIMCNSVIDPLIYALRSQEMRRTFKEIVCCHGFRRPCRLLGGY
Chain of Melanocyte-stimulating hormone receptor (Q01727 whole entry): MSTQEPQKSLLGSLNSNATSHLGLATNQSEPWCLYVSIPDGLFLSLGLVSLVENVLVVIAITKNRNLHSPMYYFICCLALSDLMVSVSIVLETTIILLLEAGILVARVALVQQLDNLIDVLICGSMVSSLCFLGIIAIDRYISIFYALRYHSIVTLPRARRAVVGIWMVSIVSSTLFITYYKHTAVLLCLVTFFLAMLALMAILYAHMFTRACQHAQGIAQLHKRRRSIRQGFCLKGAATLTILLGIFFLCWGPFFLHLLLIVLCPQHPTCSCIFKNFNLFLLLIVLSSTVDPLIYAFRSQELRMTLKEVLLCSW
Chain of Melanocyte-stimulating hormone receptor (Mus musculus) (Q01727 whole entry, looked up): as the sequence (Q01727 whole entry) above
T1 sequence (P33033 whole entry): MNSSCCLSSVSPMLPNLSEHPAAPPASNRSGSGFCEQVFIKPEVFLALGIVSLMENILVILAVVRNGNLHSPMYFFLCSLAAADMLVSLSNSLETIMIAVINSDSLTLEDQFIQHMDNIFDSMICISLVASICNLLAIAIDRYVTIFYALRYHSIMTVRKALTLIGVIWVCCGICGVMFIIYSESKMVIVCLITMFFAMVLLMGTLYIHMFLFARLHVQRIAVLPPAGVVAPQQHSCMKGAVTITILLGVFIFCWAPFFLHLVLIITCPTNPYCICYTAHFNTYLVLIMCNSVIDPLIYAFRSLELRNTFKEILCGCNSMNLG
Chain of Melanocortin receptor 4 (Mus musculus) (P56450 whole entry): as the sequence (P56450 whole entry) above
Chain of Melanocortin receptor 5 (P41149 whole entry): as the sequence (P41149 whole entry) above
Chain of Melanocortin receptor 3 (Mus musculus) (P33033 whole entry): as the sequence (P33033 whole entry) above

Regarding `C[C@@H]1NC(=O)[C@H](CO)NC(=O)[C@H](Cc2ccccc2)NC(=O)[C@H](Cc2ccccc2)NC(=O)[C@H](CCCNC(=N)N)NC(=O)[C@@H]2CCCN2C(=O)[C@H]2CCCN2C(=O)[C@H](Cc2ccccc2)NC1=O`, the EC50 (in experiment [1]; at Melanocortin receptor 3 [2]; at Melanocortin receptor 4 [6]) was greater than 100000 nM throughout. Besides, the Kb is 20 nM on Melanocortin receptor 4 [3] and 1260 nM on Melanocortin receptor 3 [5]. The Activity in [4] was 25%.
As for `C[C@@H]1NC(=O)[C@H](CC(N)=O)NC(=O)[C@H](Cc2ccccc2)NC(=O)[C@H](Cc2ccccc2)NC(=O)[C@H](CCCNC(=N)N)NC(=O)[C@@H]2CCCN2C(=O)[C@H]2CCCN2C(=O)[C@H](Cc2ccccc2)NC1=O`, the Activity in [7] is 10%; in experiment [8], 25%.
For `C[C@@H]1NC(=O)[C@H](CN)NC(=O)[C@H](Cc2ccccc2)NC(=O)[C@H](Cc2ccccc2)NC(=O)[C@H](CCCNC(=N)N)NC(=O)[C@@H]2CCCN2C(=O)[C@H]2CCCN2C(=O)[C@H](Cc2ccccc2)NC1=O`, the figures for the Activity in experiment [9] and in [8] were 15% and 30%, respectively. The EC50 at Melanocortin receptor 3 [2] was greater than 100000 nM. Moreover, the Kb at Melanocortin receptor 3 [5] was 302 nM.
For `C[C@@H]1NC(=O)[C@H]([C@@H](C)O)NC(=O)[C@H](Cc2ccccc2)NC(=O)[C@H](Cc2ccccc2)NC(=O)[C@H](CCCNC(=N)N)NC(=O)[C@@H]2CCCN2C(=O)[C@H]2CCCN2C(=O)[C@H](Cc2ccccc2)NC1=O` (cyclo(RFFTAF[dP]P)), the Activity in [10] stood at 20%. In addition, the EC50 (in experiment [1]; at Melanocortin receptor 3 [2]; on Melanocortin receptor 4 [6]) was greater than 100000 nM each time. In addition, the Kb at Melanocortin receptor 4 [3] is 17.4 nM; at Melanocortin receptor 3 [5], 398 nM.
On to `CCC1NC(=O)[C@H](Cc2ccccc2)NC(=O)[C@H](Cc2ccccc2)NC(=O)[C@H](CCCNC(=N)N)NC(=O)[C@@H]2CCCN2C(=O)[C@H]2CCCN2C(=O)[C@H](Cc2ccccc2)NC(=O)[C@H](C)NC1=O` (stereo partly specified), for which, in [11], the Activity is 20%. The EC50 at Melanocortin receptor 3 [2] is greater than 100000 nM. In addition, the Kb at Melanocortin receptor 3 [5] is greater than 3160 nM.
Take `C[C@@H]1NC(=O)[C@H](Cc2c[nH]c3ccccc23)NC(=O)[C@H](Cc2ccccc2)NC(=O)[C@H](Cc2ccccc2)NC(=O)[C@H](CCCNC(=N)N)NC(=O)[C@@H]2CCCN2C(=O)[C@H]2CCCN2C(=O)[C@H](Cc2ccccc2)NC1=O` (cyclo(RFFWAF[dP]P)): the Activity in experiment [12] was determined as 40%; in experiment [13], 20%; in experiment [14], 50%; in [8], 80%. In addition, the Kb at Melanocortin receptor 4 [3] was 155 nM; at Melanocortin receptor 3 [5], 2000 nM.
As for `C[C@@H]1NC(=O)[C@H](CCC(=O)O)NC(=O)[C@H](Cc2ccccc2)NC(=O)[C@H](Cc2ccccc2)NC(=O)[C@H](CCCNC(=N)N)NC(=O)[C@@H]2CCCN2C(=O)[C@H]2CCCN2C(=O)[C@H](Cc2ccccc2)NC1=O`, the results for the EC50 (in experiment [1]; at Melanocortin receptor 3 [2]; on Melanocortin receptor 4 [6]) were 20500 nM, greater than 100000 nM and greater than 100000 nM, respectively. For the same compound, the Kb is 100 nM on Melanocortin receptor 4 [3] and greater than 3160 nM on Melanocortin receptor 3 [5]. Further, in experiment [15], the Activity is 10%.
In the case of `C[C@@H]1NC(=O)[C@H](C)NC(=O)[C@H](Cc2ccccc2)NC(=O)[C@H](Cc2ccccc2)NC(=O)[C@H](CCCNC(=N)N)NC(=O)[C@@H]2CCCN2C(=O)[C@H]2CCCN2C(=O)[C@H](Cc2ccccc2)NC1=O`, the EC50 (in experiment [1]; on Melanocortin receptor 3 [2]; at Melanocortin receptor 4 [6]) was greater than 100000 nM in each case. Also, the Kb was 47.9 nM at Melanocortin receptor 4 [3] and greater than 3160 nM at Melanocortin receptor 3 [5]. Further, the Activity in experiment [16] is 20%.
`N=C(N)NCCC[C@@H]1NC(=O)[C@@H]2CCCN2C(=O)[C@H]2CCCN2C(=O)[C@H](Cc2ccccc2)NC(=O)[C@H](Cc2c[nH]cn2)NC(=O)[C@H](CC(N)=O)NC(=O)[C@H](Cc2ccccc2)NC(=O)[C@H](Cc2ccccc2)NC1=O` (cyclo(RFFNHF[dP]P)): the EC50 in [1] is 2600 nM; at Melanocortin receptor 5 it was greater than 100000 nM; on Melanocortin receptor 3 [2], greater than 100000 nM; at Melanocortin receptor 4 [6], greater than 100000 nM. Further, the Activity in experiment [17] came to 40%. The values for the Kb at Melanocortin receptor 4 [3] and at Melanocortin receptor 3 [5] were 851 nM and greater than 3160 nM, respectively.
